High-throughput results: PubChem, The Scripps Research Institute Molecular Screening Center
An excerpt weighted towards active compounds, which were near 1.9% of everything screened.
sPLA2-III inh = Inhibits HGIII-sPLA2 liposome hydrolysis, primary screen. QFRET BODIPY PC-A2 liposome hydrolysis, fluorescence. inhibition, % at 12.2 µM. Q9NZ20. hit rate 0.56% among 370,000. AID 743126;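 active = inhibition above mean plus 3 SD of compounds lying within the high and low control bounds, cut at about 19% in these data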
ASAP1 GAP inh = blocks human ASAP1-stimulated Arf1 GTP hydrolysis. Q9ULH1. GDP FP detection. inhibition, % at 16.5 µM. hit rate 0.19% among 360,000. AID 624377; in the data active = inhibition above about 25%
PLC-beta3 inh = blocks human PLC-beta3 enzyme activity | Q01970 | Purified PLC-beta3, fluorogenic substrate, fluorescence | inhibition, % at 12.2 µM | hit rate 0.18% among 370,000; in the data active = inhibition above about 11%
PLC-gamma1 inh = blocks human PLC-gamma1 enzyme activity | P19174 | purified PLC-gamma1, fluorogenic substrate, fluorescence | inhibition, % at 12.2 µM | hit rate 0.84% among 370,000 | AID 720700
ARFGAP1 inh = inhibits rat ARF GTPase activating protein 1. hit rate 0.26% among 360,000. Arfgap1-stimulated ARF1 GTP hydrolysis, GDP FP detection. Q62848. inhibition, % at 16.5 µM;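 active = inhibition above a per-plate limit, mean inhibition of low control wells plus 3 SD, cut at about 25% in these data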
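System: truncated rat Arfgap1 GAP domain / Benchmarks: high control wells lacking Arfgap1, low control full reaction with DMSO / Times: compound-enzyme preincubation 20 min, reaction 120 min, detection 60 min, 25 °C / Repeats: one replicate per compound / Also added: human ARF1(Δ1-17)-GTP substrate / Measured by: Tracer-displacement fluorescence polarization with EDTA stop, 620/688 nm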
PLCgamma1 ctr = counter-screen for PLC-beta3 inhibitors: inhibitors of human PLC-gamma1. shares compounds with PLC-gamma1 inh. hit rate 3.1% among 3,300. AID 743258. purified PLC-gamma1, fluorogenic substrate, fluorescence. inhibition, % at 12.3 µM
PLCb3 confirm = human PLC-beta3 inhibition, confirmation; purified PLC-beta3, fluorogenic substrate fluorescence; inhibition, % at 12.3 µM; shares compounds with PLC-gamma1 inh; hit rate 1% among 3,300; in the data active = inhibition above about 11%
Each line names hits and unclear results; the compound was inactive in the other large screens (follow-up assays come after a bar, where shown). Cut-off read from the data, not from the text of the source, unless noted: active = inhibition above about 9.5%; inactive = the rest.

COc1cc(/C=C(\C#N)C(=O)c2ccc(O)c(O)c2)cc(I)c1O	PLC-gamma1 inh 10 | PLCgamma1 ctr inactive | PLCb3 confirm inactive
CCN(CC)C(=O)C[n+]1cccc(C(N)=O)c1	PLC-gamma1 inh 9.6 | PLCgamma1 ctr inactive | PLCb3 confirm inactive
CCOC(=O)CC[C@H]1CC[C@]2(CCCN(C(=O)c3ccco3)C2)O1	none (no result: ASAP1 GAP inh, ARFGAP1 inh)
CCCC(O)(c1ccc(Cl)cc1)C(CN1CCOCC1)c1ccccc1 (stereo not given)	PLC-gamma1 inh 11 | PLCgamma1 ctr inactive | PLCb3 confirm inactive
CCOC(=O)N1CCN(C(=O)c2ccc(Cn3c(=S)[nH]c4cc5c(cc4c3=O)OCO5)cc2)CC1	PLC-gamma1 inh 12.1 | PLCgamma1 ctr inactive | PLCb3 confirm inactive
C=CCN1C(C(=O)OC)CN(Cc2cn(Cc3ccc(F)cc3)nn2)CCS1(=O)=O (stereo not given)	none (no result: ASAP1 GAP inh, ARFGAP1 inh)
Cc1ccc(CS(=O)Cc2ccc(C(=O)N3CCN(c4ccc(F)cc4)CC3)o2)cc1 (stereo not given)	PLC-gamma1 inh 12 | PLCgamma1 ctr inactive | PLCb3 confirm inactive
CCCCCCCCN1C(=O)[C@@H](CC(=O)N2CCOCC2)C[C@@]2(C(=O)OC)C1=C[C@H](C(C)C)O[C@@H]2C1CC1	none (no result: ASAP1 GAP inh, ARFGAP1 inh)
Cc1cc(N2CCCCC2)nc(SCc2ccc(C#N)cc2)n1	PLC-gamma1 inh 10.6 | PLCgamma1 ctr inactive | PLCb3 confirm inactive
Fc1ccc(-c2nnn(Cc3ccc(F)cc3Cl)n2)cc1	none
COc1ccccc1-c1cccc2c3c([nH]c12)[C@@H]1C[C@H]2[C@@H](CN1CC3)[C@H](C)ON2C	none (no result: ASAP1 GAP inh, ARFGAP1 inh)
Cn1cc(C(=O)NC2C3CC4CC(C3)CC2C4)cn1 (stereo not given)	PLC-gamma1 inh 12 | PLCgamma1 ctr inactive | PLCb3 confirm inactive
Cc1ccc(-n2nc3c(=O)n(CCCC(=O)NCc4ccccc4F)nc(C)c3c2C)cc1	none
COc1ccc(S(=O)(=O)N2CCOCC2)cc1C(=O)NC1CCCCCC1	PLC-gamma1 inh 12.2 | PLCgamma1 ctr inactive | PLCb3 confirm inactive
CCOC(=O)Cc1nc(N2CCN(C(=O)C3CCCO3)CC2)c2c(C)c(C(=O)OCC)sc2n1 (stereo not given)	none (no result: ASAP1 GAP inh, ARFGAP1 inh)
COc1ccc(NC(=O)CSc2nnc(-c3ccccc3Cl)n2Cc2ccco2)c(OC)c1	none
COC(=O)[C@]12C[C@H](CC(=O)N3CCCCC3)C(=O)N(Cc3cccc4ccccc34)C1=C[C@H](C1CCCC1)O[C@@H]2C	none (no result: ASAP1 GAP inh, ARFGAP1 inh)
C=CC[C@@H](CC(=O)N(CCO)Cc1ccccc1)C(=O)N[C@@H](C)COC(=O)[C@@H](CC=C)CC(=O)OC(C)(C)C	PLC-gamma1 inh 11.2 | PLCgamma1 ctr inactive | PLCb3 confirm inactive
COc1ccc(CCN(C)C(=O)CCNC(=O)c2ccc(Br)cc2)cc1OC	PLC-gamma1 inh 11.1 | PLCgamma1 ctr inactive | PLCb3 confirm inactive
Cc1cccc(NC(=S)N(Cc2cccc(Br)c2)CC2CCC(C(=O)O)CC2)c1 (stereo not given)	PLC-gamma1 inh 11 | PLCgamma1 ctr inactive | PLCb3 confirm inactive
COc1ccc(/C=N/NC2=NCCCCC2)cc1	PLC-gamma1 inh 10.4 | PLCgamma1 ctr inactive | PLCb3 confirm inactive
c1ccc(-c2nnc(SCC3CCCCO3)nc2-c2ccccc2)cc1 (stereo not given)	PLC-gamma1 inh 17 | PLCgamma1 ctr inactive | PLCb3 confirm inactive
CCOc1ccc(C(=O)N[C@H](C(=O)Nc2cccc(S(=O)(=O)N3CCOCC3)c2)C(C)C)cc1	none
O=C(CN(CCc1ccccc1)S(=O)(=O)c1ccc(F)cc1)N1CCOCC1	none (no result: ASAP1 GAP inh, ARFGAP1 inh)
C=CCC[C@@H](Cc1ccc(F)cc1)C(=O)OC[C@@H](Cc1c[nH]c2ccccc12)NC(=O)[C@H](CC=C)CC(=O)NCCO	PLC-beta3 inh 10.7 | PLCgamma1 ctr inactive | PLCb3 confirm inactive
CCCCn1c(-c2csc3c2CCCC3)n[nH]c1=S	PLC-gamma1 inh 15 | PLCgamma1 ctr inactive | PLCb3 confirm inactive
Cc1ccc(N(C)C(=O)CCS(=O)(=O)c2ccc3c(c2)oc(=O)n3C)cc1	none
COc1cc(-n2c(C)nc3cc(C(=O)N4CCCN(C(C)=O)CC4)ccc32)cc(OC)c1OC	none (no result: ASAP1 GAP inh, ARFGAP1 inh)
NS(=O)(=O)c1ccc(N/N=C/c2ccc[nH]2)c([N+](=O)[O-])c1	PLC-gamma1 inh 12 | PLCgamma1 ctr inactive | PLCb3 confirm inactive
O=C(CSc1nnc(-c2ccccc2Br)o1)Nc1nncs1	PLC-beta3 inh 11 | PLCgamma1 ctr inactive | PLCb3 confirm inactive
